Runt-CBFb FRET – inhibitors of human RUNX1 Runt domain binding to CBFb. Cerulean-Runt/Venus-CBFb FRET ratio 530/480, 1 h. inhibition, % at 20 µM. actives 0.46% (n = 220,000). AID 1496;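 active means inhibition over about 50% at 20 µM in the single-dose screen, limit read from the data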;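 further: 0% = DMSO wells and 100% = excess unlabeled CBFb competitor control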
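Schedule: protein complex preformed 1 h, compound exposure 1 h, room temperature, dark; test system: Cerulean-labeled Runt domain protein; amount: 100 nM per protein; buffer or medium: Tris 50 mM pH 7.5, KCl, K2SO4, 0.01% BSA; read-out: loss of energy transfer signal; detection: FRET fluorescence; controls: 5 µM unlabeled CBFb as full-inhibition high control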
CaV13 ICDI inh – Primary screen for inhibitors of IQ motif and Ca2+-dependent inactivation inhibitor domain binding in CACNA1D, Förster resonance energy transfer in living cells, … | HEK cells, CFP/YFP FRET ICDI-IQ, plate reader, 10 min; percent FRET-ratio fall versus neutral wells | inhibition, % at 12.3 µM | actives 0.098% (n = 340,000) | AID 743397;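 active means mean replicate inhibition of at least 30% and at least 1% of replicates passing that level; inconclusive means only one of the two criteria is met; inactive means neither criterion is met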;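 further: 0% = median of the neutral control wells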
Runt-SMMHC FRET – inhibitors of human RUNX1 Runt domain binding to CBFb-SMMHC. Q01196+Q13951. Cerulean-Runt/Venus-CBFb-SMMHC FRET ratio 530/480, 1 h. inhibition, % at 20 µM. actives 0.74% (n = 220,000);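 active means mean inhibition across duplicate retests at 20 µM reaching about 50%, limit read from the data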;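 further: 0% = DMSO wells and 100% = wells with excess untagged CBFb-SMMHC; inhibitors lower the FRET ratio by blocking Runt binding to CBFb-SMMHC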
RanGTP-Impb inh – inhibitors of RanGTP-importin-beta interaction, primary screen, biochemical, FRET, CFP-Ran, YFP-importin-beta, homogeneous; cell-free CFP-Ran/YFP-importin-beta FRET ratio; inhibition, % (concentration not given with the values); actives 1.1% (n = 300,000);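 active means more than half of the replicate wells show a fall in the fluorescence ratio signal beyond about 16%, limit read from the data, passing the limit was not always enough; inconclusive means exactly half of the replicate wells pass the set limit; inactive means fewer than half of replicates pass the limit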;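 further: 0% = DMSO wells and 100% = Ran loaded with GDP instead of GTP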
The depositor's hits bear a star; ? = inconclusive; nt = no result shown; + = active, no number. The list is not random: actives were taken first. Their share in the collection is about 1.2%.

SMILES | Runt-CBFb FRET | CaV13 ICDI inh | Runt-SMMHC FRET | RanGTP-Impb inh
CN1/C(=C\C=C(/C#N)C(=O)Nc2ccccc2F)C(C)(C)c2ccccc21 | -0.6 | 0.3 | 58.5* | 122.3*
Cc1cc(Cl)ccc1OCC(=O)N(Cc1ccco1)c1c(N)n(Cc2ccccc2)c(=O)[nH]c1=O | nt | -1.9 | nt | nt
Cc1cc(-c2nsc(=O)o2)c(S(C)(=O)=O)s1 | 31.3 | -8.4 | 3.7 | -3.5
COC(=O)C1=CN(Cc2ccc(OC)c(OC)c2)C=C(C(=O)OC)C1c1cccc(F)c1 | nt | 79.0* | nt | ?
COC(=O)c1cc(S(=O)(=O)N2CCN(c3ccccc3)CC2)c[nH]1 | nt | -4.0 | nt | 29.1*
COc1ccc(OC)c(NC(=O)c2nnn(CC(=O)Nc3ccc4c(c3)OCO4)c2N)c1 | nt | nt | nt | 7.1
CC1=CC(c2ccc(Cl)cc2)n2nc(NC(=O)CCC(=O)O)nc2N1 (centres undefined) | 28.8 | -5.1 | 54.4* | 1.4
N=c1c(C(=O)NCCc2ccccc2)cc2c(=O)n3ccccc3nc2n1Cc1ccco1 | nt | -4.4 | nt | 73.7*
NS(=O)(=O)c1cccc(NS(=O)(=O)c2ccc(/C=C/C(=O)OCC(=O)c3ccccc3)cc2)c1 | -2.3 | -21.7 | 1.4 | -2.1
C/C=C/c1ccc(OCC(=O)N2CCc3cc(OC)c(OC)cc3C2)c(OC)c1 | nt | -3.0 | nt | -0.6
COc1ccc(C2CC(c3cccs3)=NN2c2nc(-c3ccccc3)cs2)cc1OC (centres undefined) | 10.7 | -7.9 | -6.7 | 56.3*
CC(=O)Nc1ccc(S(=O)(=O)N2CCN(C(=O)C(=O)c3cccc(C(F)(F)F)c3)CC2)cc1 | nt | -8.4 | nt | nt
CCCCn1c(=O)nc2n(-c3ccc(OC)cc3)c3ccccc3cc-2c1=O | 16.8 | -5.0 | 27.1 | 8.8
COc1ccc(CCNC(=O)C2CCN(C(=O)c3ccc(C(C)(C)C)cc3)CC2)cc1 | nt | -20.3 | nt | ?
CC1=NN(C(=O)COc2ccc(C)c(C)c2)C(O)(c2ccccc2)C1 (centres undefined) | 1.3 | -3.3 | 1.0 | 22.0*
N=c1c(C(=O)NC2CCCCC2)cc2c(=O)n3ccccc3nc2n1Cc1cccnc1 | nt | 13.4 | nt | +
CCCC(=O)Nc1ccc(C(=O)N/N=C/c2ccc([N+](=O)[O-])o2)cc1 | -1.7 | -5.8 | -3.4 | -3.6
Cc1cccc(N2CCN(C(=O)Cn3nc(C)n4cccc4c3=O)CC2C)c1 (centres undefined) | nt | -11.4 | nt | -2.6
COCOc1ccc(/C=C2/Oc3cc(OCOC)cc(OCOC)c3C2=O)c(OCOC)c1 | nt | nt | nt | 104.1*
CCCn1nc(NC(=O)c2ccncc2)c2cc3ccccc3nc21 | 3.0 | -5.1 | 13.9 | 6.1
COC(=O)C1=CN(Cc2cccs2)C=C(C(=O)OC)C1c1cccc(O)c1 | 98.5* | -4.5 | 133.2* | 11.2
CCOc1ccccc1OCCCC(=O)NNC(=O)c1ccc(F)cc1 | nt | -6.0 | nt | nt
S=C(NCc1ccco1)N1CCOCC1 | 27.0 | -2.6 | -7.7 | 22.0*
COc1cc(CN2C[C@@H](CO)O[C@@H](n3cnc4c(NC5CC5)ncnc43)C2)cc(OC)c1OC | nt | -16.9 | nt | nt
O=C(O)CN1C(=O)/C(=C\c2ccc(OC(=O)c3ccco3)cc2)SC1=S | nt | -6.7 | nt | -0.6
SMILES | Runt-CBFb FRET | CaV13 ICDI inh | Runt-SMMHC FRET | RanGTP-Impb inh
CCOc1ccc2nc(NCCCNS(=O)(=O)c3ccc(C)cc3)c(C#N)cc2c1 | 5.5 | 32.5* | 101.6* | 129.4*
COC(=O)[C@@]12C[C@@H](CC(=O)NCc3cccs3)C(=O)N(Cc3ccco3)C1=CCC(C)(C)C2 | nt | -10.1 | nt | nt
COc1ccc(C2C3=C(CC(C)(C)CC3=O)Nc3n[nH]c(C)c32)cc1 (centres undefined) | -0.6 | -6.8 | 0.5 | 6.4
N#CC1=C(N)N2C(=C(C#N)C13CCCC3)Nc1ccccc12 | 3.8 | -5.9 | -0.2 | -1.5
COc1ccccc1/C=C/C=N/Nc1cccc(C(=O)O)c1 | nt | -4.1 | nt | 76.0*
O=C(O)C1Sc2[nH]c(=O)sc2C2c3ccc(O)cc3OC(=O)C12 (centres undefined) | 19.6 | -3.3 | 87.4* | nt
Cc1noc(C)c1NC(=O)N(C)C[C@H]1OCCCC[C@@H](C)Oc2ccc(NC(=O)Nc3ccc(F)cc3)cc2C(=O)N([C@@H](C)CO)C[C@H]1C | nt | -6.1 | nt | nt
O=C(CN1C(=O)S/C(=C\c2ccc(F)cc2)C1=O)NC1C=CS(=O)(=O)C1 (centres undefined) | nt | -2.5 | nt | 15.5*
COc1ccc(C2CC(c3cccs3)=NN2c2ccc(C=O)cc2)cc1 (centres undefined) | 4.0 | -55.4 | 73.1* | -48.0

Compound activity deposited in PubChem by several laboratories.
